Source: ChEMBL document CHEMBL3351606, “Targeting (cellular) lysosomal acid ceramidase by B13: design, synthesis and evaluation of novel DMG-B13 ester prodrugs” (Bioorg Med Chem, 2014)
Converted amounts (≈) assume the structure as drawn. The source made the active and inactive calls. The rule behind the calls is not given here.

What was measured:
MCF7 [1] = assay: Reduction in Sph level in human MCF7 cells at 10 uM after 1 hr by LC-MS/MS analysis; type: ADME, cell-based; conditions: MCF7, 1 h
Outline: (§1)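 MCF7 cells treated 1 h with compound or ethanol vehicle; pellets spiked with internal standards, lipids extracted and Sph and total Cer quantified by LC–MS/MS in MRM mode, expressed as pmol per nmol lipid phosphate and as % of control; duplicates.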

MCF7 [2] = assay: Drug formation in human MCF7 cells treated with LCL596 up to 2 to 5 hrs by LC-MS/MS analysis; type: ADME, cell-based
Outline: (§2)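 MCF7 cells (RPMI 1640, 10% FBS) treated with test compound or vehicle (ethanol) over a time course up to 24 h; after washing with cold PBS and scraping, pellets spiked with internal standards, lipids extracted (ethyl acetate/isopropanol/water) and compounds quantified by LC–MS/MS in positive MRM mode against calibration curves, normalized to lipid phosphate; duplicates.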

[3] = target: T1, Acid ceramidase (Homo sapiens) (UniProt Q13510); assay: Inhibition of ACDase in human MCF7 cell lysate using [9,10-3H] De-C16-Cer substrate at 50 uM after 1 hr by scintillation counting analysis; type: cell-free
T1 sequence (whole entry): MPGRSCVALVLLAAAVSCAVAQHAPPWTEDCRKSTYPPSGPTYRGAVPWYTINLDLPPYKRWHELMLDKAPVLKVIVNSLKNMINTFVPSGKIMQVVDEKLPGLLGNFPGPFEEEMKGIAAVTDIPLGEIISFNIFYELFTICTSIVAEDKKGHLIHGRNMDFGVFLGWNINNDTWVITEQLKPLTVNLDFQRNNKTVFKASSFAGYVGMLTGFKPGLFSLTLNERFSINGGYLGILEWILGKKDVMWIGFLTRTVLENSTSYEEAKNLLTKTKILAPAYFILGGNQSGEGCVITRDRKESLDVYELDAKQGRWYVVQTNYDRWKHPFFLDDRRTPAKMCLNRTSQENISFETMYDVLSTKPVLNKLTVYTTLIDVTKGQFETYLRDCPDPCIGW
Outline: (§3)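 ACDase activity in MCF7 lysate (pH 4.5): [9,10-3H] D-e-C16-Cer and compound dried with 0.2% Triton X-100/0.4% cholate, then protein and 0.2 M acetate buffer with 0.5% Triton X-100 (pH 4.5) added; 1 h at 37 °C, stopped with Dole's solution; released [3H]palmitic acid scintillation-counted, pmol/mg protein/h, % control; duplicates.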

MCF7 [4] = assay: Drug uptake in human MCF7 cells assessed as drug level at 10 uM after 24 hrs by LC-MS/MS analysis; type: ADME, cell-based; conditions: mcf7, 24 h; outline: as §2
[5] = Toxicity in rat; type: organism-based; conditions: in vivo
[6] = target: T1, Acid ceramidase (Homo sapiens); assay: Inhibition of ACDase in human MCF7 cell lysate using [9,10-3H] De-C16-Cer substrate at 20 uM after 1 hr by scintillation counting analysis; type: cell-free; outline: as §3
MCF7 [7] = assay: Induction in Cer level in human MCF7 cells at 10 uM after 1 hr by LC-MS/MS analysis; type: functional; outline: as §1
[8] = target: T1, Acid ceramidase (Homo sapiens); assay: Inhibition of ACDase in human MCF7 cells at 10 uM after 1 hr by cellular/scintillation counting analysis; type: cell-based
Outline: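 MCF7 cells treated 1 h with compound or vehicle, washed in cold PBS and scraped; lysate ACDase activity then measured at pH 4.5 with [9,10-3H] D-e-C16-Cer, 1 h at 37 °C, released [3H]palmitic acid counted; pmol/mg protein/h, % control; quadruplicates.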

[9] = target: Neutral ceramidase (Homo sapiens) (UniProt Q9NR71); assay: Inhibition of NCDase in human HeLa cells expressing ASAH2 assessed as increase in Sph level at 10 uM after 1 hr by LC-MS/MS analysis; type: cell-based
Outline: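 HeLa cells stably carrying ACER2, ASAH2 or empty vector, grown to 60% confluence, given tetracycline 5 ng/mL overnight, then treated 1 h with compound (1 or 10 µM) or ethanol; sphingolipids extracted and Sph measured by LC–MS/MS per nmol lipid phosphate, also given as Sph ratio of ACER2 or ASAH2 cells to vector cells.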

MCF7 [10] = assay: Effect on lysosomal stability in human MCF7 cells assessed as recovery of Lysotracker Red uptake at 10 uM after 5 hrs by FACS analysis; type: functional, cell-based
Outline: (§4)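 MCF7 cells seeded overnight, medium switched to 2% FBS with compound in ethanol or ethanol alone, 1 or 5 h at 37 °C, then Lysotracker Red DND-99 200 nM for 30 min at 37 °C. Cells trypsinized, washed and analysed by FACS (564–606 nm), at least 10,000 events per sample; lower fluorescence read as higher lysosomal pH; triplicates, % of control.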

[11] = system: Alkaline ceramidase 2 (Homo sapiens); assay: Inhibition of AlkCDase in human HeLa cells expressing […] assessed as fold increase in Sph level at 10 uM after 1 hr by LC-MS/MS analysis
MCF7 [12] = assay: Reduction in Sph level in human MCF7 cells at 1 uM after 5 hrs by LC-MS/MS analysis; type: ADME, cell-based; conditions: MCF7, 5 h
[13] = system: Alkaline ceramidase 2 (Homo sapiens); assay: Inhibition of AlkCDase in human HeLa cells expressing […] assessed as fold increase in Sph level at 1 uM after 1 hr by LC-MS/MS analysis
MCF7 [14] = assay: Reduction in alpha-ACDase level in human MCF7 cells at 10 uM by scintillation counting analysis; type: functional, cell-based; conditions: in the assay text read “Western blot analysis” for “scintillation counting analysis”, TDE = time-dependent effect
Outline: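 MCF7 cells treated 1 and 5 h with compound or vehicle; lysates (35 µg protein) run on SDS gels, blotted, probed with mouse monoclonal anti-ACDase and HRP secondary; bands of the cleaved alpha-ACDase chain quantified by densitometry, normalized to actin, % control.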

[15] = target: T2, Sphingomyelin phosphodiesterase (Homo sapiens) (UniProt P17405); assay: Inhibition of lysosomal ASMase activity in human MCF7 cells assessed as [methyl-14C]choline release at 10 uM after 1 hr; type: cell-based
T2 sequence (whole entry): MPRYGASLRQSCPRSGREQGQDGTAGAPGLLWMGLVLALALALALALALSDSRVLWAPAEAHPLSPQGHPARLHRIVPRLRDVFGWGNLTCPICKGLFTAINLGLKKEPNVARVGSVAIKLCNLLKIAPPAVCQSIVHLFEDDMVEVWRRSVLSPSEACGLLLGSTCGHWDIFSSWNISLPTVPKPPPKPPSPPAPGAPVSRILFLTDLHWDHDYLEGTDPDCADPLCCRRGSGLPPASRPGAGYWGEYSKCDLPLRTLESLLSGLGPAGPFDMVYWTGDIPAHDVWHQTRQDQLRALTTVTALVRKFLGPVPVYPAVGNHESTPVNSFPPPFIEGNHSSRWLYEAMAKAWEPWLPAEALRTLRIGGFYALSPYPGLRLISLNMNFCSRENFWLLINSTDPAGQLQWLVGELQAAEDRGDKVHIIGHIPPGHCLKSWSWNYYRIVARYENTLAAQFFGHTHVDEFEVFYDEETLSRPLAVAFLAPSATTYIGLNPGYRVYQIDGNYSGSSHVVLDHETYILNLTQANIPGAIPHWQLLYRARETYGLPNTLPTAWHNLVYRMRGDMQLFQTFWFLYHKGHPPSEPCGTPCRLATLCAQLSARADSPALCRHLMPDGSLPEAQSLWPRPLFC
Outline: (§5)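 MCF7 cells treated 1 h with compound or vehicle, lysed in 0.2% Triton X-100/50 mm Tris-HCl pH 7.4 with EDTA and protease/phosphatase inhibitors; clarified lysate incubated with 100 µM porcine brain SM plus choline-[methyl-14C] SM in Triton micelles, 250 mM sodium acetate pH 5.0, 1.0 mM EDTA, 30 min at 37 °C; aqueous-phase 14C counted after Folch extraction; triplicates, % control.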

[16] = system: Alkaline ceramidase 2 (Homo sapiens); assay: Inhibition of AlkCDase in human HeLa cells expressing […] assessed as increase in Sph level at 10 uM after 1 hr by LC-MS/MS analysis
MCF7 [17] = assay: Reduction in alpha-ACDase level in human MCF7 cells at 1 uM by Western blot analysis
MCF7 [18] = assay: Reduction in Sph level in human MCF7 cells at 1 uM after 1 hr by LC-MS/MS analysis; type: ADME, cell-based; conditions: MCF7, 1 h, read-out: INH; outline: as §1
[19] = target: Neutral ceramidase (Homo sapiens) (UniProt Q9NR71); assay: Inhibition of NCDase in human MCF7 cells assessed as release of [3H] palmitic acid at 10 uM after 1 hr
[20] = Solubility in water at 25 degC; type: physicochemical
[21] = target: T2, Sphingomyelin phosphodiesterase (Homo sapiens); assay: Inhibition of lysosomal ASMase activity in human MCF7 cells assessed as [methyl-14C]choline release at 1 uM after 1 hr; type: cell-based; outline: as §5
MCF7 [22] = assay: Induction in Cer level in human MCF7 cells at 50 uM after 1 hr by LC-MS/MS analysis; type: functional
[23] = system: Alkaline ceramidase 2 (Homo sapiens); assay: Inhibition of AlkCDase in microsomes of human HeLa cells using D-e-C18:1-Cer substrate up to 250 uM after 30 mins
MCF7 [24] = assay: Drug formation in human MCF7 cells treated with LCL522 up to 2 to 5 hrs by LC-MS/MS analysis; type: ADME, cell-based; outline: as §2
[25] = target: T1, Acid ceramidase (Homo sapiens); conditions: MCF7, 50 uM
MCF7 [26] = assay: Reduction in Sph level in human MCF7 cells at 50 uM after 5 hrs by LC-MS/MS analysis; type: functional; conditions: MCF7, 5 h
MCF7 [27] = assay: Reduction in Sph level in human MCF7 cells at 50 uM after 24 hrs by LC-MS/MS analysis; type: functional; conditions: MCF7, 24 h
MCF7 [28] = assay: Induction in Cer level in human MCF7 cells at 50 uM after 24 hrs hr by LC-MS/MS analysis; type: functional
[29] = target: T1, Acid ceramidase (Homo sapiens); conditions: MCF7, 50 uM; remark: listed apart in the source
MCF7 [30] = assay: Reduction in Sph level in human MCF7 cells at 30 uM by LC-MS/MS analysis; type: functional, cell-based
[31] = target: T1, Acid ceramidase (Homo sapiens); conditions: MCF7, 50 uM; remark: listed apart in the source
Acid ceramidase = target: T3, Acid ceramidase (Homo sapiens, UniProt Q13510); assay: Inhibition of ACDase in human MCF7 cell lysate using [9,10-3H] De-C16-Cer substrate after 1 hr by scintillation counting analysis
T3 sequence (Q13510 whole entry): T1 sequence (whole entry)

MCF7 [32] = assay: Effect on lysosomal stability in human MCF7 cells assessed as increase in Lysotracker Red uptake at 10 uM after 5 hrs by FACS analysis; type: ADME, cell-based; conditions: mcf7, 5 h; outline: as §4

Neutral ceramidase (Homo sapiens), sequence (Q9NR71 whole entry): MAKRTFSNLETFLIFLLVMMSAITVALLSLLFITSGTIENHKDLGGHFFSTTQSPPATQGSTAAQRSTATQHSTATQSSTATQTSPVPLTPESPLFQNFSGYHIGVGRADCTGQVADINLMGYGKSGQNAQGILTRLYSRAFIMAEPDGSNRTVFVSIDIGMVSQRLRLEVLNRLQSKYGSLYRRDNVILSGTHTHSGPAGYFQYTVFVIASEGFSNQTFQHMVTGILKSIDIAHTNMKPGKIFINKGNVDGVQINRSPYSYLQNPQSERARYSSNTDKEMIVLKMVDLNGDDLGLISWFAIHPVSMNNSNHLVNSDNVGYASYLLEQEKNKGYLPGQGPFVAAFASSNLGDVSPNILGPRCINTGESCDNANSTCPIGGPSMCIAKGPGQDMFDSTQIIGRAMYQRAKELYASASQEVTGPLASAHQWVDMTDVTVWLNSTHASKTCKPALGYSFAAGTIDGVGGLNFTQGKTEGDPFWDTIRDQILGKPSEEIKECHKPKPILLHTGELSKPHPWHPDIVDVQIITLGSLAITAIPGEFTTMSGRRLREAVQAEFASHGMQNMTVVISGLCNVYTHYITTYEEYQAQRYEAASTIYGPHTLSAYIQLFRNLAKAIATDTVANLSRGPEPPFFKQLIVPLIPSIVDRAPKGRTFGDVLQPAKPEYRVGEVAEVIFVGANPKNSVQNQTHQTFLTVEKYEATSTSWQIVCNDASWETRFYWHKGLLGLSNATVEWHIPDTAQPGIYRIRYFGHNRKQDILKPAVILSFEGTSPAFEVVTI

| SMILES | inhibition at 10 µM (MCF7 [1]) [%] | inhibition [3] | Drug uptake (MCF7 [4]) | LD50 [5] [mg/kg] | inhibition [6] | Activity (MCF7 [7]) | inhibition [8] | Activity (MCF7 [10]) | solubility [20] [mg/mL] | Drug metabolism (MCF7 [24]) | also measured |
| --- | --- | --- | --- | --- | --- | --- | --- | --- | --- | --- | --- |
| CCCCCCCCCCCCCC(=O)N[C@H](CO)[C@H](OC(=O)CN(C)C)c1ccc([N+](=O)[O-])cc1.Cl | 60 | Active | Active | 3900 | Active | inactive | Active |  |  |  | Drug metabolism (MCF7 [2]): metabolite_detected |
| CCCCCCCCCCCCCC(=O)N[C@H](COC(=O)CN(C)C)[C@H](OC(=O)CN(C)C)c1ccc([N+](=O)[O-])cc1.Cl | 97 | Active | 27% | 3900 | Active | 130% | Active | Active | 430 |  | inhibition [9]: inactive; fold change (FC) [11]: 5; inhibition at 1 µM (MCF7 [12]): 50%; fold change (FC) [13]: 2; inhibition (MCF7 [14]): tde; inhibition [15]: 85%; inhibition [16]: Active; Activity (MCF7 [17]): inactive; inhibition at 1 µM (MCF7 [18]): 80%; inhibition [19]: inactive; inhibition [21]: 30% |
| CCCCCCCCCCCCCC(=O)N[C@H](CO)[C@H](O)c1ccc([N+](=O)[O-])cc1 |  | 95% |  |  |  |  | Active | inactive | 0.008 (≈ 18.9 µM) | metabolite_detected | Activity (MCF7 [22]): 140%; inhibition [23]: inactive; inhibition [25]: 50%; inhibition at 50 µM (MCF7 [26]): 70%; inhibition at 50 µM (MCF7 [27]): 40%; Activity (MCF7 [28]): 270%; inhibition [29]: 40%; inhibition (MCF7 [30]): Active; inhibition [31]: 20%; IC50 (Acid ceramidase): 27.7 µM |
| CCCCCCCCCCCCCC(=O)N[C@H](COC(=O)CN(C)C)[C@H](O)c1ccc([N+](=O)[O-])cc1.Cl | 60 | Active | Active | 3900 | Active | inactive | Active |  |  | metabolite_detected | Activity (MCF7 [32]): 180% |
